In brackets after ≈: the same amount, converted by molar mass. Activity calls are given as the source filed them. The calls are words filed in the database; no cut-off is given here.
What was measured:
Streptococcus pneumoniae [1] = experiment: Antimicrobial activity against erythromycin-susceptible Streptococcus pneumoniae ATCC 49619 incubated in CAMHB medium for 20 to 24 hrs by two-fold microbroth dilution method; assay type: functional
Streptococcus pneumoniae [2] = experiment: Antimicrobial activity against mef-encoded erythromycin resistant Streptococcus pneumoniae PU09 incubated in CAMHB medium for 20 to 24 hrs by two-fold microbroth dilution method; assay type: functional
Streptococcus pneumoniae [3] = experiment: Bactericidal activity against erythromycin-susceptible Streptococcus pneumoniae ATCC 49619 assessed as reduction in colony formation incubated in CAMHB medium for 20 to 24 hrs followed by 24 hrs subculturing in the medium without test compound; assay type: functional
Streptococcus pneumoniae [4] = experiment: Ratio of MBC to MIC for erythromycin-susceptible Streptococcus pneumoniae ATCC 49619; assay type: functional
Streptococcus pneumoniae [5] = experiment: Bactericidal activity against mef-encoded erythromycin resistant Streptococcus pneumoniae PU09 assessed as reduction in colony formation incubated in CAMHB medium for 20 to 24 hrs followed by 24 hrs subculturing in the medium without test compound; assay type: functional
Streptococcus pyogenes [6] = experiment: Antimicrobial activity against inducibly erythromycin resistant Streptococcus pyogenes 01-968 expressing i-ermA incubated in CAMHB medium for 20 to 24 hrs by two-fold microbroth dilution method; assay type: functional
Streptococcus pyogenes [7] = experiment: Bactericidal activity against inducibly erythromycin resistant Streptococcus pyogenes 01-968 expressing i-ermA assessed as reduction in colony formation incubated in CAMHB medium for 20 to 24 hrs followed by 24 hrs subculturing in the medium without test compound; assay type: functional
Streptococcus pyogenes [8] = experiment: Ratio of MBC to MIC for inducibly erythromycin resistant Streptococcus pyogenes 01-968 expressing i-ermA; assay type: functional
Staphylococcus aureus [9] = experiment: Antimicrobial activity against constitutively erythromycin resistant and methicillin resistant Staphylococcus aureus PU20 expressing c-ermC incubated in CAMHB medium for 20 hrs by two-fold microbroth dilution method; assay type: functional; conditions: PU20, 20 h
Method in brief: (§1)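 Purified fresh Staphylococcus isolate at about 5×10^5 CFU/ml final in CAMHB, 35 °C for 20 h. Each run included ATCC strains and reference antibiotics as QC, plus an antibiotic-free growth control.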

Staphylococcus aureus [10] = experiment: Bactericidal activity against constitutively erythromycin resistant and methicillin-resistant Staphylococcus aureus PU20 expressing c-ermC assessed as reduction in colony formation incubated in CAMHB medium for 20 hrs followed by 24 hrs subculturing in the medium without test compound; assay type: functional
Staphylococcus aureus [11] = experiment: Ratio of MBC to MIC for constitutively erythromycin resistant and methicillin-resistant Staphylococcus aureus PU20 expressing c-ermC; assay type: functional
Staphylococcus aureus [12] = experiment: Antimicrobial activity against inducibly erythromycin-resistant and methicillin resistant Staphylococcus aureus PU32 expressing i-ermA incubated in CAMHB medium for 20 hrs by two-fold microbroth dilution method; assay type: functional; conditions: PU32, 20 h; method in brief: as §1
Staphylococcus aureus [13] = experiment: Bactericidal activity against inducibly erythromycin-resistant and methicillin resistant Staphylococcus aureus PU32 expressing i-ermA assessed as reduction in colony formation incubated in CAMHB medium for 20 hrs followed by 24 hrs subculturing in the medium without test compound; assay type: functional
Moraxella catarrhalis [14] = experiment: Antimicrobial activity against erythromycin-susceptible Moraxella catarrhalis 13L332 incubated in CAMHB medium for 20 hrs by two-fold microbroth dilution method; assay type: functional; conditions: 13L332, 20 h
Method in brief: (§2)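 Clinical isolates and ATCC strains, purified by plate activation and used fresh; inoculum about 5×10^5 CFU/ml final. Grown in CAMHB at 35 °C for 20 h.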

Moraxella catarrhalis [15] = experiment: Bactericidal activity against erythromycin-susceptible Moraxella catarrhalis 13L332 assessed as reduction in colony formation incubated in CAMHB medium for 20 hrs followed by 24 hrs subculturing in the medium without test compound; assay type: functional
Moraxella catarrhalis [16] = experiment: Ratio of MBC to MIC for erythromycin-susceptible Moraxella catarrhalis 13L332; assay type: functional
Streptococcus pneumoniae [17] = experiment: Ratio of MBC to MIC for mef-encoded erythromycin resistant Streptococcus pneumoniae PU09; assay type: functional
Staphylococcus aureus [18] = experiment: Ratio of MBC to MIC for inducibly erythromycin-resistant and methicillin resistant Staphylococcus aureus PU32 expressing i-ermA; assay type: functional
Haemophilus influenzae [19] = experiment: Antimicrobial activity against azithromycin-susceptible Haemophilus influenzae ATCC 49247 incubated in HTM broth medium for 20 to 24 hrs by two-fold microbroth dilution method; assay type: functional
Haemophilus influenzae [20] = experiment: Bactericidal activity against azithromycin-susceptible Haemophilus influenzae ATCC 49247 assessed as reduction in colony formation incubated in HTM broth medium for 20 to 24 hrs followed by 24 hrs subculturing in the medium without test compound; assay type: functional
Haemophilus influenzae [21] = experiment: Ratio of MBC to MIC for azithromycin-susceptible Haemophilus influenzae ATCC 49247; assay type: functional
Streptococcus pneumoniae [22] = experiment: Antimicrobial activity against constitutively erythromycin resistant Streptococcus pneumoniae PU27 expressing c-erm incubated in CAMHB medium for 20 to 24 hrs by two-fold microbroth dilution method; assay type: functional
Method in brief: (§3)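 Purified fresh Streptococcus isolate at about 5×10^5 CFU/ml final in CAMHB with 5% horse serum, 35 °C for 20–24 h. […] Each run included ATCC strains and reference antibiotics as QC, plus an antibiotic-free growth control.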

Streptococcus pyogenes [23] = experiment: Antimicrobial activity against constitutively erythromycin resistant Streptococcus pyogenes A2 expressing c-erm incubated in CAMHB medium for 20 to 24 hrs by two-fold microbroth dilution method; assay type: functional; method in brief: as §3
Streptococcus pyogenes [24] = experiment: Antimicrobial activity against erythromycin-susceptible Streptococcus pyogenes A3 incubated in CAMHB medium for 20 to 24 hrs by two-fold microbroth dilution method; assay type: functional
Staphylococcus aureus [25] = experiment: Antimicrobial activity against erythromycin-susceptible Staphylococcus aureus ATCC 29213 incubated in CAMHB medium for 20 hrs by two-fold microbroth dilution method; assay type: functional; conditions: ATCC 29213, 20 h; method in brief: as §2
Staphylococcus aureus [26] = experiment: Antimicrobial activity against inducibly erythromycin-resistant Staphylococcus aureus PU32 expressing i-ermA incubated in CAMHB medium for 20 hrs by two-fold microbroth dilution method; assay type: functional; conditions: PU32, 20 h
Method in brief: (§4)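 Purified fresh Staphylococcus isolate at about 5×10^5 CFU/ml final in CAMHB, 35 °C for 20 h. […] Each run included ATCC strains and reference antibiotics as QC, plus an antibiotic-free growth control.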

Staphylococcus aureus [27] = experiment: Antimicrobial activity against constitutively erythromycin resistant Staphylococcus aureus PU20 expressing c-ermC incubated in CAMHB medium for 20 hrs by two-fold microbroth dilution method; assay type: functional; conditions: PU20, 20 h; method in brief: as §4
Staphylococcus aureus [28] = experiment: Antimicrobial activity against inducibly erythromycin resistant Staphylococcus aureus PU64 expressing i-ermA incubated in CAMHB medium for 20 hrs by two-fold microbroth dilution method; assay type: functional; conditions: PU64, 20 h; method in brief: as §4
[29] = test system: Staphylococcus epidermidis; experiment: Antimicrobial activity against Staphylococcus epidermidis E1 incubated in CAMHB medium for 20 hrs by two-fold microbroth dilution method; assay type: functional; conditions: E1, 20 h; method in brief: as §2
Streptococcus pneumoniae [30] = experiment: Bactericidal activity against erythromycin-susceptible Streptococcus pneumoniae ATCC 49619 assessed as log reduction in bacterial CFU at 1 to 16XMIC incubated for 1 to 24 hrs by broth dilution method; assay type: functional
Method in brief: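 Samples taken at 1, 2, 4, 6, 8, 12, 24 h, diluted and plated, colonies counted after 20-24 h at 35 °C; log CFU plotted against time. Detection limit 300 CFU/mL.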

Streptococcus pneumoniae [31] = experiment: Bactericidal activity against mef-encoded erythromycin resistant Streptococcus pneumoniae PU09 at 1 to 16xMIC incubated for 1 to 24 hrs by broth dilution method; assay type: functional, organism-based
Method in brief: (§5)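 Samples were taken at 1, 2, 4, 6, 8, 12 and 24 h, diluted and subcultured at 35 °C for 20–24 h. Colonies were counted and log CFU plotted against time; detection limit 300 CFU/mL.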

Streptococcus pyogenes [32] = experiment: Bactericidal activity against inducibly erythromycin resistant Streptococcus pyogenes 01-968 expressing i-ermA at 1XMIC incubated for 12 hrs by broth dilution method; assay type: functional, organism-based; method in brief: as §5
Streptococcus pyogenes [33] = experiment: Bactericidal activity against inducibly erythromycin resistant Streptococcus pyogenes 01-968 expressing i-ermA at 1XMIC incubated for 24 hrs by broth dilution method; assay type: functional, organism-based; method in brief: as §5

Compound	MIC (Streptococcus pneumoniae [1])	MIC (Streptococcus pneumoniae [2])	MBC (Streptococcus pneumoniae [3])	Ratio (Streptococcus pneumoniae [4])	MBC (Streptococcus pneumoniae [5])	MIC (Streptococcus pyogenes [6])	MBC (Streptococcus pyogenes [7])	Ratio (Streptococcus pyogenes [8])	MIC (Staphylococcus aureus [9])	MBC (Staphylococcus aureus [10])	Ratio (Staphylococcus aureus [11])	MIC (Staphylococcus aureus [12])	MBC (Staphylococcus aureus [13])	MIC (Moraxella catarrhalis [14])	MBC (Moraxella catarrhalis [15])	Ratio (Moraxella catarrhalis [16])	Ratio (Streptococcus pneumoniae [17])	Ratio (Staphylococcus aureus [18])	also measured
CC[C@H]1OC(=O)[C@H](C)[C@@H](OCC#Cc2ccc(C(=O)c3ccccc3)s2)[C@H](C)[C@@H](O[C@@H]2O[C@H](C)C[C@H](N(C)C)[C@H]2O)[C@](C)(OC)C[C@@H](C)/C(=N\OC)[C@H](C)[C@H]2OC(=O)O[C@@]21C	8 µg/mL (≈ 9.21 µM)	4 µg/mL (≈ 4.6 µM)	16 µg/mL (≈ 18.4 µM)	2	8 µg/mL (≈ 9.21 µM)	4 µg/mL (≈ 4.6 µM)	8 µg/mL (≈ 9.21 µM)	2	32 µg/mL (≈ 36.8 µM)	> 256 µg/mL	>8	> 256 µg/mL	> 256 µg/mL	8 µg/mL (≈ 9.21 µM)	16 µg/mL (≈ 18.4 µM)	2	–	–	–
CC[C@H]1OC(=O)[C@H](C)[C@@H](OCC#Cc2ccc(-c3ccccn3)s2)[C@H](C)[C@@H](O[C@@H]2O[C@H](C)C[C@H](N(C)C)[C@H]2O)[C@](C)(OC)C[C@@H](C)/C(=N\OC)[C@H](C)[C@H]2OC(=O)O[C@@]21C	4 µg/mL (≈ 4.75 µM)	8 µg/mL (≈ 9.5 µM)	16 µg/mL (≈ 19 µM)	4	16 µg/mL (≈ 19 µM)	8 µg/mL (≈ 9.5 µM)	64 µg/mL (≈ 76 µM)	8	256 µg/mL (≈ 304 µM)	256 µg/mL (≈ 304 µM)	1	> 256 µg/mL	> 256 µg/mL	4 µg/mL (≈ 4.75 µM)	8 µg/mL (≈ 9.5 µM)	2	2	–	–
CC[C@H]1OC(=O)[C@H](C)[C@@H](OC(=O)CCNCCCc2ccc(-n3ccnc3)cc2)[C@H](C)[C@@H](O[C@@H]2O[C@H](C)C[C@H](N(C)C)[C@H]2O)[C@](C)(OC)C[C@@H](C)/C(=N\OC)[C@H](C)[C@H]2OC(=O)O[C@@]21C	2 µg/mL (≈ 2.22 µM)	4 µg/mL (≈ 4.44 µM)	4 µg/mL (≈ 4.44 µM)	2	8 µg/mL (≈ 8.89 µM)	16 µg/mL (≈ 17.8 µM)	32 µg/mL (≈ 35.6 µM)	2	64 µg/mL (≈ 71.1 µM)	> 256 µg/mL	>4	64 µg/mL (≈ 71.1 µM)	128 µg/mL (≈ 142 µM)	–	–	–	–	2	MIC (Haemophilus influenzae [19]): 256 µg/mL (≈ 284 µM); MBC (Haemophilus influenzae [20]): 256 µg/mL (≈ 284 µM); Ratio (Haemophilus influenzae [21]): 1
CC[C@H]1OC(=O)[C@H](C)C(=O)[C@H](C)[C@@H](O[C@@H]2O[C@H](C)C[C@H](N(C)C)[C@H]2O)[C@](C)(OC)C[C@@H](C)C(=O)[C@H](C)[C@H]2N(CCCCn3cnc(-c4cccnc4)c3)C(=O)O[C@]12C [TELITHROMYCIN]	–	0.25 to 1 µg/mL (≈ 0.308 to 1.23 µM)	0.031 to 0.125 µg/mL (≈ 0.0382 to 0.154 µM)	1 - 4	1 to 4 µg/mL (≈ 1.23 to 4.93 µM)	0.031 to 0.062 µg/mL (≈ 0.0382 to 0.0764 µM)	0.13 to 0.5 µg/mL (≈ 0.16 to 0.616 µM)	4 - 8	> 256 µg/mL	> 256 µg/mL	–	0.25 µg/mL (≈ 0.308 µM)	1 to 2 µg/mL (≈ 1.23 to 2.46 µM)	0.125 µg/mL (≈ 0.154 µM)	0.5 µg/mL (≈ 0.616 µM)	4	4 - 8	>=4 - 8	MIC (Streptococcus pneumoniae [22]): ≤ 0.032 µg/mL; MIC (Streptococcus pyogenes [23]): 32 µg/mL (≈ 39.4 µM); MIC (Streptococcus pyogenes [24]): ≤ 0.032 µg/mL; MIC (Staphylococcus aureus [25]): 0.125 µg/mL (≈ 0.154 µM); MIC (Staphylococcus aureus [26]): 0.125 µg/mL (≈ 0.154 µM); MIC (Staphylococcus aureus [27]): > 256 µg/mL; MIC (Staphylococcus aureus [28]): 0.125 µg/mL (≈ 0.154 µM); MIC [29]: 0.125 µg/mL (≈ 0.154 µM); Activity (Streptococcus pneumoniae [30]): 3 log10CFU; Activity (Streptococcus pneumoniae [31]): Active; Activity (Streptococcus pyogenes [32]): Active; Activity (Streptococcus pyogenes [33]): inactive

From ChEMBL document CHEMBL4346684, “Synthesis and structure-bactericidal activity relationships of non-ketolides: 9-Oxime clarithromycin 11,12-cyclic carbonate featured with three-to eight-atom-length spacers at 3-OH” (Eur J Med Chem, 2019)
